Assay results from ChEMBL document CHEMBL3992509, “Discovery of a Highly Potent, Selective, and Metabolically Stable Inhibitor of Receptor-Interacting Protein 1 (RIP1) for the Treatment of Systemic Inflammatory Response Syndrome” (J Med Chem, 2017).
Calls of active or inactive are those of the source. The calls are words filed in the database; no cut-off is given here.

What was measured:
Mus musculus [1] = experiment: Protection against TNFalpha-induced kidney damage in C57BL/6J mouse at 0.3 to 3 mg/kg, ip pretreated for 17 mins followed by TNFalpha injection and subsequent compound treatment once in every 12 hrs measured 24 hrs post TNFalpha injection by hematoxylin and eosin staining based assay; format: functional, organism-based
Method in brief: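 Mice given mTNFα IV; compound 0.3, 1, 3 mg/kg IP 17 min before and every 12 h. Killed 24 h post-TNFα. Organs fixed 24 h in 10% neutral buffered formalin, paraffin-embedded, 5-μm sections, H&E stained; ×200, at least three mice each.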

[2] = target: Receptor-interacting serine/threonine-protein kinase 3 (Homo sapiens) (UniProt Q9Y572); experiment: Inhibition of full length recombinant human N-terminal GST-tagged RIP3 expressed in baculovirus infected sf9 cells at 10 uM using MBP as substrate preincubated for 15 mins followed by MBP/ATP mixture addition measured after 90 mins by ADP-Glo kinase assay
Mus musculus [3] = experiment: Toxicity in C57BL/6J mouse assessed as injury at 50 mg/kg administered once in every 3 hrs for 24 hrs; format: organism-based; settings: in vivo
Method in brief: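 Mice dosed 50 mg/kg every 3 h for 24 h and examined for injury.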

[4] = Half life in human liver microsomes in presence of NADPH by LC-MS/MS analysis; format: ADME, microsome
[5] = Apparent permeability from apical to basolateral side in MDCK cells harboring MDR1; format: ADME, cell-based, Canis lupus familiaris; settings: dog
Method in brief: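 Permeability measured in MDCK-MDR1 cell monolayers in both directions, apical-to-basolateral and basolateral-to-apical; efflux ratio derived from the two Papp values.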

[6] = Efflux ratio of apparent permeability in MDCK cells harboring MDR1; format: ADME, cell-based, Canis lupus familiaris; settings: dog
[7] = Intrinsic clearance in human liver microsomes assessed per mg protein in presence of NADPH by LC-MS/MS analysis; format: ADME, microsome; settings: read-out: CLH
Cytochrome P450 1A2 = target: T1, Cytochrome P450 1A2 (Homo sapiens, UniProt P05177); experiment: Inhibition of CYP1A2 (unknown origin); format: ADME
T1 sequence (P05177 whole entry): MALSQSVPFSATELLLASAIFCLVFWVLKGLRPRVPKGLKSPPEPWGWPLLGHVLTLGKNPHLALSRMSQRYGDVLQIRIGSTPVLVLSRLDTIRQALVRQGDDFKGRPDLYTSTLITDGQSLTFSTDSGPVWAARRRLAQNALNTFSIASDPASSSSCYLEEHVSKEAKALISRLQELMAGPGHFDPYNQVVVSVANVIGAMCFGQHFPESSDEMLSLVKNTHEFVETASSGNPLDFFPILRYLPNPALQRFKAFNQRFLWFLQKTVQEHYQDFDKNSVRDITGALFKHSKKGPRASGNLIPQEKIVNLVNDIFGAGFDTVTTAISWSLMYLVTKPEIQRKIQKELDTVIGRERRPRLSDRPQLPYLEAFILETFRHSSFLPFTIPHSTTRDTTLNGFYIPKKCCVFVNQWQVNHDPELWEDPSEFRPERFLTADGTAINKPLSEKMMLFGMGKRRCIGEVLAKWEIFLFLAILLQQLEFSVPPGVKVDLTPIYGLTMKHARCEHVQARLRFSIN

Mus musculus [8] = experiment: Protection against TNFalpha-induced multiorgan damage in C57BL/6J mouse assessed as serum CK-MB level at 0.3 to 3 mg/kg, ip pretreated for 17 mins followed by TNFalpha injection and subsequent compound treatment once in every 12 hrs measured 24 hrs post TNFalpha injection; format: functional, organism-based
Method in brief: (§1)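 C57BL/6 mice given 4 μg mTNFα (~0.18 mg/kg) IV. Compound 0.3, 1, 3 mg/kg IP 17 min before and then every 12 h; vehicle controls. Blood taken 12 h and 24 h after TNFα. Assays: IL-6 and IL-1β; serum LDH, CK, AST, creatinine, BUN, amylase.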

[9] = target: T2, Receptor-interacting serine/threonine-protein kinase 1 (Homo sapiens, UniProt Q13546); experiment: Inhibition of RIP1 (unknown origin) using MBP as substrate preincubated for 15 mins followed by MBP/ATP mixture addition measured after 90 mins by ADP-Glo kinase assay
T2 sequence (Q13546 whole entry): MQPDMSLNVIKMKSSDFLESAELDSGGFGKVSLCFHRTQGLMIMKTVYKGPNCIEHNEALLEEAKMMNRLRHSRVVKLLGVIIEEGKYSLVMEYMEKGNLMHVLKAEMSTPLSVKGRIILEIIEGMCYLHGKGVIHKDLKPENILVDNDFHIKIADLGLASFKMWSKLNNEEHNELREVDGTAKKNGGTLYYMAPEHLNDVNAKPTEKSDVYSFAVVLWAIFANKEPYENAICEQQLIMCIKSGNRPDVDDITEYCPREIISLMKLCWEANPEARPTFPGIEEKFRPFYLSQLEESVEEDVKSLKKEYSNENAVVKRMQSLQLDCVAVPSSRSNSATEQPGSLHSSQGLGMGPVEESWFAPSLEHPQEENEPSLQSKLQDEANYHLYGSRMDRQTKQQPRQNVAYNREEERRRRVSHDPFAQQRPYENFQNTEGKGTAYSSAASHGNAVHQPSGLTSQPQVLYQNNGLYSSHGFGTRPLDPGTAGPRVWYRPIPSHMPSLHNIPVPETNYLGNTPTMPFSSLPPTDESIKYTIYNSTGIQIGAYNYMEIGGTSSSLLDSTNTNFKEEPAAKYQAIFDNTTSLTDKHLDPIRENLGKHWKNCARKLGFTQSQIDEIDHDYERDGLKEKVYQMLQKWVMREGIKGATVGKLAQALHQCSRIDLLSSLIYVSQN
Method in brief: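 Recombinant RIP1 pre-incubated 15 min with compound or DMSO in 25 mM HEPES pH 7.2, 20 mM MgCl2, 12.5 mM MnCl2, 5 mM EGTA, 2 mM EDTA, 12.5 mM β-glycerol phosphate, 2 mM DTT. Reaction started with ATP (50 μM final) and MBP (20 μM final), run 90 min at room temperature. ADP-Glo luminescence read-out.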

Mus musculus [10] = experiment: Protection against TNFalpha-induced mortality in ip dosed C57BL/6J mouse assessed as increase in survival rate administered as single dose 17 mins before TNFalpha injection measured every 30 mins up to 60 hrs post TNFalpha injection; format: functional, organism-based
Method in brief: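 C57BL/6 mice, 6-8 weeks, ~20 g, randomized (n = 6~10). Given 5.5 μg mTNFα (~0.25 mg/kg) IV in endotoxin-free PBS, 0.2 mL. Compound IP 17 min before TNFα: either once at 6 mg/kg or […], 1, 3 mg/kg then every 12 h; vehicle controls. Survival checked every 30 min to 60 h.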

Mus musculus [11] = experiment: Protection against TNFalpha-induced multiorgan damage in C57BL/6J mouse assessed as serum AST level at 0.3 to 3 mg/kg, ip pretreated for 17 mins followed by TNFalpha injection and subsequent compound treatment once in every 12 hrs measured 24 hrs post TNFalpha injection; format: functional, organism-based; method in brief: as §1
Mus musculus [12] = experiment: Protection against TNFalpha-induced multiorgan damage in C57BL/6J mouse assessed as inhibition of TNFalpha-induced increase in IL-6 level at 0.3 to 3 mg/kg, ip pretreated for 17 mins followed by TNFalpha injection and subsequent compound treatment once in every 12 hrs measured after 12 hrs; format: functional, organism-based; method in brief: as §1

Chain of Receptor-interacting serine/threonine-protein kinase 3 (Homo sapiens) (Q9Y572 whole entry, looked up): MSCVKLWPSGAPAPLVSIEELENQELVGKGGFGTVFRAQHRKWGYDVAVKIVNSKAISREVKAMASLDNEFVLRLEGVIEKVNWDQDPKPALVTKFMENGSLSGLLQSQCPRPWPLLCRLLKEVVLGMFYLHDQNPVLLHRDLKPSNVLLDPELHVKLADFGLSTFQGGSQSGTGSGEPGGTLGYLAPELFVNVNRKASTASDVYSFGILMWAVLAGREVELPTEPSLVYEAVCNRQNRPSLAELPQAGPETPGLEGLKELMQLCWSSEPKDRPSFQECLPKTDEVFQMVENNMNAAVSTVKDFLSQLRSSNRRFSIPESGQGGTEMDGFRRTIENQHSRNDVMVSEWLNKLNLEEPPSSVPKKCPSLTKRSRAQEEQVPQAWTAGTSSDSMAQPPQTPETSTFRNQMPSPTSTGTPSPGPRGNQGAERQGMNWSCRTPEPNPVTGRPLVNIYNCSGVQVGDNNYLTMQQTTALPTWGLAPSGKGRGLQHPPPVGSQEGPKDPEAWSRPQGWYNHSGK

With `CCC(C)(C)C(=O)N(O)Cc1ccccc1` as the compound, how does the Activity (Mus musculus [1]) read?
Its Activity is “Active”.

And the inhibition [2]?
Its inhibition is “inactive”.

And the Activity (Mus musculus [3])?
The Activity was “Non-Toxic”.

And the half-life [4]?
The half-life was 2.13 h.

What about the Papp A→B [5] of the same compound?
The Papp A→B was > 300 nm/s.

And the efflux ratio [6]?
The efflux ratio was 0.87.

What about the microsomal CLint [7] of the same compound?
The microsomal CLint was 5.4 µL/min/mg.

What about the IC50 (Cytochrome P450 1A2) of the same compound?
The IC50 was > 50 µM.

What about the Activity (Mus musculus [8]) of the same compound?
Its Activity is “Active”.

And the IC50 [9]?
The IC50 was 0.013 µM.

And the Activity (Mus musculus [10])?
Its Activity is “Dose-dependent effect”.

What about the Activity (Mus musculus [11]) of the same compound?
Its Activity is “Active”.

And the inhibition (Mus musculus [12])?
The inhibition was “Active”.
